Data set [1] is described as follows: Cytotoxicity against human HEL cells assessed as alteration of cell morphology. In kind it is cell-based. Put shortly: (§1)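 Uninfected cell cultures exposed to test compounds alongside antiviral assays; minimum cytotoxic concentration (MCC) = concentration causing a microscopically detectable alteration of cell morphology.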
Data set [2] relates to Human betaherpesvirus 5. Briefly: Antiviral activity against human cytomegalovirus AD169 infected HEL cells assessed as reduction in virus plaque formation. The data set is classed as functional, organism-based. The conditions noted are these: Human betaherpesvirus 5, AD169, HEL.
The test system of data set [3] is Human betaherpesvirus 5. Briefly: Antiviral activity against human cytomegalovirus Davis infected HEL cells assessed as reduction in virus plaque formation. The data set is classed as functional, organism-based. The conditions noted are these: Human betaherpesvirus 5, Davis.
A short description of data set [4]: Cytotoxicity against human HEL cells assessed as reduction of cell growth. The data set is classed as cell-based. Put shortly:
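HEL cells; CC50 = compound concentration reducing cell growth by 50%.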

The nature of data set [5]: Cytotoxicity against human E6SM cells. The data set is classed as cell-based. Conditions: E6SM cells. The method, boiled down:
as §1

The subject of data set [6] is Human alphaherpesvirus 1. Briefly: Antiviral activity against HSV1 KOS in human E6SM cells assessed as reduction of virus-induced cytopathogenicity. The conditions noted are these: Human alphaherpesvirus 1, KOS. In kind it is functional. Put shortly:
(§2)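 Confluent cell monolayers (E6SM, HEL, HeLa or Vero, per line) inoculated with 100 CCID50 virus; 1 h adsorption, residual virus removed, then incubated with compound at 400, 200, 100 … µg/ml. Cytopathicity scored once complete in untreated virus controls; MIC = concentration inhibiting virus-induced cytopathicity.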

In data set [7] the test system is Human alphaherpesvirus 1. Put plainly: Antiviral activity against HSV1 KOS in human HEL cells assessed as reduction of virus-induced cytopathogenicity. The data set is classed as functional. The conditions noted are these: Human alphaherpesvirus 1, KOS. The method, boiled down: as §2
For data set [8], the system named is Human alphaherpesvirus 2. Briefly: Antiviral activity against HSV2 G in human E6SM cells assessed as reduction of virus-induced cytopathogenicity. The data set is classed as functional. Conditions: Human alphaherpesvirus 2, G. Put shortly: as §2
On the technique in general: Cytopathic effects are the visible damage that an infection or toxin causes in cultured cells.

The test system of data set [9] is Human alphaherpesvirus 2. Put plainly: Antiviral activity against HSV2 G in human HEL cells assessed as reduction of virus-induced cytopathogenicity. In kind it is functional. Conditions: Human alphaherpesvirus 2, G. The method, boiled down: as §2
The test system of data set [10] is Vesicular stomatitis virus. Put plainly: Antiviral activity against in Vesicular stomatitis virus in human E6SM cells assessed as reduction of virus-induced cytopathogenicity. In kind it is functional. Put shortly:
as §2

The test system of data set [11] is Vesicular stomatitis virus. Briefly: Antiviral activity against in Vesicular stomatitis virus in human HEL cells assessed as reduction of virus-induced cytopathogenicity. The data set is classed as functional. Put shortly: as §2
Data set [12] deals with Human alphaherpesvirus 1. Put plainly: Antiviral activity against thymidine kinase deficient and acyclovir resistant HSV1 KOS in human E6SM cells assessed as reduction of virus-induced cytopathogenicity. The data set is classed as functional. The conditions noted are these: Human alphaherpesvirus 1, KOS. Put shortly:
as §2

Data set [13] has as its system Human alphaherpesvirus 1. Briefly: Antiviral activity against thymidine kinase deficient and acyclovir resistant HSV1 KOS in human HEL cells assessed as reduction of virus-induced cytopathogenicity. The data set is classed as functional. The conditions noted are these: Human alphaherpesvirus 1, KOS. Put shortly:
as §2

Data set [14] concerns Human immunodeficiency virus 1. Put plainly: Antiviral activity against HIV1 3B in human MT4 cells assessed as protection against virus-induced cytopathogenicity by MTT assay. The conditions noted are these: for IC50: Human immunodeficiency virus 1, 3B, MT4. In kind it is functional, organism-based. The arrangement: Activity: concentration or dose not given beside the values. The method, boiled down: (§3)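 MT-4 cells at 6 × 10⁵ cells/ml infected with HIV-1 IIIB or HIV-2 ROD at 100–300 CCID50; compounds in serial five-fold dilutions, triplicate mock- and virus-infected wells. MTT viability read at 540 and 690 nm after 5 days, median OD of three wells; EC50 = 50% protection from viral cytopathic effect.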

Data set [15] concerns Human immunodeficiency virus 2. Put plainly: Antiviral activity against HIV2 ROD in human MT4 cells assessed as protection against virus-induced cytopathogenicity by MTT assay. The data set is classed as functional, organism-based. The arrangement: Activity: concentration or dose not given beside the values. The conditions noted are these: for IC50: Human immunodeficiency virus 2, ROD, MT4. Put shortly: as §3

The nature of data set [16]: Cytotoxicity against human MT4 cells by MTT assay. In kind it is cell-based. The method, boiled down:
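Mock-infected MT-4 cells (6 × 10⁵ cells/ml) with serial five-fold compound dilutions in triplicate; MTT reduction read at 540 and 690 nm after 5 days, median OD of three wells; CC50 = concentration reducing OD540 of mock-infected control by 50%.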
Background: Tetrazolium assays rely on reduction of a dye to a coloured formazan, in cell work by metabolically active cells.

Data set [17] is described as follows: Cytotoxicity against human HeLa cells. The data set is classed as cell-based. Put shortly:
as §1

Data set [18] has as its system Vesicular stomatitis virus. Briefly: Antiviral activity against vesicular stomatitis virus in human HeLa cells assessed as inhibition of virus-induced cytopathogenicity. The data set is classed as functional. The method, boiled down: as §2
In data set [19] the test system is Coxsackievirus B4. Briefly: Antiviral activity against Coxsackie virus B4 in human HeLa cells assessed as inhibition of virus-induced cytopathogenicity. The data set is classed as functional. Conditions: Enterovirus B. Put shortly: as §2
In data set [20] the test system is Respiratory syncytial virus. Briefly: Antiviral activity against respiratory syncytial virus in human HeLa cells assessed as inhibition of virus-induced cytopathogenicity. In kind it is functional. The method, boiled down: as §2
The subject of another data set is Vero. Put plainly: Cytotoxicity against african green monkey Vero cells. In kind it is cell-based. Conditions: chlorocebus sabaeus. Put shortly:
as §1

In data set [21] the test system is Coxsackievirus B4. Put plainly: Antiviral activity against Coxsackie virus B4 in african green monkey Vero cells assessed as reduction of virus-induced cytopathogenicity. The data set is classed as functional. The conditions noted are these: Enterovirus B. Put shortly: as §2
Another data set concerns Punta Toro virus. Put plainly: Antiviral activity against Punta Toro virus in african green monkey Vero cells assessed as reduction of virus-induced cytopathogenicity. The data set is classed as functional. Put shortly: as §2
A further data set deals with Human respirovirus 3. Briefly: Antiviral activity against Parainfluenza 3 virus in african green monkey Vero cells assessed as reduction of virus-induced cytopathogenicity. The data set is classed as functional. Put shortly:
as §2

Data set [22] has as its system Mammalian orthoreovirus 1. Briefly: Antiviral activity against Reo virus 1 in african green monkey Vero cells assessed as reduction of virus-induced cytopathogenicity. In kind it is functional. Put shortly:
as §2

The next data set deals with Sindbis virus. Put plainly: Antiviral activity against Sindbis virus in african green monkey Vero cells assessed as reduction of virus-induced cytopathogenicity. In kind it is functional. The method, boiled down:
as §2

The results in this text go back to ChEMBL document CHEMBL1149790, “Synthesis of some novel thiourea derivatives obtained from 5-[(4-aminophenoxy)methyl]-4-alkyl/aryl-2,4-dihydro-3H-1,2,4-triazole-3-thiones and evaluation as antiviral/anti-HIV and anti-tuberculosis agents” (Eur J Med Chem, 2008).

In brackets after ≈: the same amount, converted by molar mass.

Consider `Nc1ccn(C[C@@H](CO)OCP(=O)(O)O)c(=O)n1.O.O` [CIDOFOVIR], for which the MCC in data set [1] was greater than 400 µg/mL. In addition, the figures for the EC50 in the data set with Human betaherpesvirus 5 [2] and in the data set with Human betaherpesvirus 5 [3] were 0.075 µg/mL and 0.64 µg/mL, respectively. Moreover, in [4], the CC50 (commonly the concentration that lowers cell viability or growth by half) is no less than 18 µg/mL.

For the compound `Nc1nc2c(ncn2COC(CO)CO)c(=O)[nH]1` [GANCICLOVIR], the MCC in data set [5] and in [1] was greater than 100 µg/mL each time. Further, the MIC was 0.032 µg/mL (≈ 0.125 µM) in the data set on Human alphaherpesvirus 1 [6]; 0.032 µg/mL (≈ 0.125 µM) in the data set on Human alphaherpesvirus 1 [7]; 0.032 µg/mL (≈ 0.125 µM) in the data set on Human alphaherpesvirus 2 [8]; 0.032 µg/mL (≈ 0.125 µM) with Human alphaherpesvirus 2 [9]; greater than 100 µg/mL in data set [10]; greater than 100 µg/mL in data set [11]. The MIC in the data set on Human alphaherpesvirus 1 [12] and in the data set with Human alphaherpesvirus 1 [13] was 2.4 µg/mL (≈ 9.4 µM) in each case. For the same compound, the figures for the EC50 in the data set with Human betaherpesvirus 5 [2] and in the data set on Human betaherpesvirus 5 [3] were 0.64 µg/mL (≈ 2.51 µM) and 1.9 µg/mL (≈ 7.44 µM), respectively. Besides, in data set [4], the CC50 was determined as 87 µg/mL (≈ 341 µM).

In the case of `Nc1nc2c(ncn2COCCO)c(=O)[nH]1` [ACYCLOVIR], the MCC in [5] and in [1] was greater than 400 µg/mL throughout. For the same compound, the MIC in the data set on Human alphaherpesvirus 1 [6] was 0.384 µg/mL (≈ 1.71 µM); with Human alphaherpesvirus 1 [7], 0.384 µg/mL (≈ 1.71 µM); in the data set on Human alphaherpesvirus 2 [8], 0.384 µg/mL (≈ 1.71 µM); in the data set with Human alphaherpesvirus 2 [9], 0.384 µg/mL (≈ 1.71 µM); in data set [10] it was greater than 400 µg/mL; in [11], greater than 400 µg/mL. The MIC in the data set with Human alphaherpesvirus 1 [12] and in the data set with Human alphaherpesvirus 1 [13] was 48 µg/mL (≈ 213 µM) throughout. Moreover, the CC50 in data set [4] was 200 µg/mL (≈ 888 µM).

In the case of `C=CCn1c(-c2ccc(NC(=S)Nc3ccccc3)cc2)n[nH]c1=S`, the results for the Activity (in [14]; in data set [15]; with Vero) were 30.5%, 0% and 80 µg/mL, respectively. Besides, the IC50 in data set [14] and in data set [15] was greater than 19.4 µg/mL in each case. In data set [16], the half-maximal cytotoxic concentration (CC50) was determined as 19.4 µg/mL (≈ 52.8 µM). In addition, the MCC in data set [17] was 400 µg/mL; in [5] it was 80 µg/mL; in data set [1], 80 µg/mL. Further, the MIC in data set [18] is greater than 80 µg/mL; in the data set on Coxsackievirus B4 [19], greater than 80 µg/mL; in data set [20], greater than 80 µg/mL; in the data set on Human alphaherpesvirus 1 [6], greater than 16 µg/mL; in the data set on Human alphaherpesvirus 1 [7], greater than 16 µg/mL; in the data set on Human alphaherpesvirus 2 [8], greater than 16 µg/mL. In addition, the MIC (in the data set with Human alphaherpesvirus 2 [9]; in [10]; in data set [11]; in the data set with Human alphaherpesvirus 1 [12]; in the data set on Human alphaherpesvirus 1 [13]; in the data set on Coxsackievirus B4 [21]) was greater than 16 µg/mL throughout. The MIC (with Punta Toro virus; in the data set with Human respirovirus 3; in data set [22]; in the data set on Sindbis virus) was greater than 16 µg/mL in each case.

`CNC(=S)Nc1ccc(-c2nnc(SCc3ccccc3)n2C)cc1`: the Activity is 2.5% in data set [14], 6% in [15] and 80 µg/mL in the data set on Vero. For the same compound, the 50% inhibitory concentration (IC50) in data set [14] and in data set [15] was greater than 75.4 µg/mL each time. This compound gave a half-maximal cytotoxic concentration (CC50) in data set [16] of 75.4 µg/mL (≈ 204 µM). Moreover, the MCC was 80 µg/mL in [17], no less than 16 µg/mL in data set [5] and no less than 16 µg/mL in [1]. Moreover, the MIC (in [18]; with Coxsackievirus B4 [19]; in data set [20]; with Human alphaherpesvirus 1 [6]; in the data set on Human alphaherpesvirus 1 [7]; with Human alphaherpesvirus 2 [8]) was greater than 16 µg/mL in each case. For the same compound, the MIC (in the data set on Human alphaherpesvirus 2 [9]; in data set [10]; in [11]; in the data set with Human alphaherpesvirus 1 [12]; with Human alphaherpesvirus 1 [13]; in the data set on Coxsackievirus B4 [21]) was greater than 16 µg/mL each time. Further, the MIC (in the data set with Punta Toro virus; in the data set on Human respirovirus 3; in data set [22]; in the data set on Sindbis virus) was greater than 16 µg/mL throughout.
